The record followed here is ChEMBL document CHEMBL4813996, “Design and development of 1,3,5-triazine derivatives as protective agent against spinal cord injury in rat via inhibition of NF-ĸB” (Bioorg Med Chem Lett, 2021).

Usually IC50 stands for the concentration that inhibits the measured activity by half.

Experiment [1] is described as follows: Inhibition of NFkappaB transcriptional activity in LPS-stimulated mouse RAW264.7 cells. Put shortly:
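IC50 for inhibition of NF-κB transcription, reported as mean ± SD from at least three independent assays.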

For experiment [2], the system named is Rattus norvegicus. Kind of experiment: Neuroprotective activity in contusion injury induced Sprague-Dawley rat SCI model assessed as improvement in ratio of wet to dry spinal cord weight at 10 to 30 mg/kg, ip administered once daily for 14 days. To be noted: dose 10-30 mg/kg, time 14.0 day. It is filed as functional, organism-based. Put shortly: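 Weight-drop contusion SCI, with a rod dropped on the cord. Rats given 10, 20 or 30 mg/kg i.p. in 2% CMC once a day for 14 days. Ratio of wet to dry spinal cord weight measured 24 h post-SCI. Mean ± SEM of three independent experiments, one-way ANOVA with Tukey test.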

Experiment [3] relates to Rattus norvegicus. Kind of experiment: Neuroprotective activity in contusion injury induced Sprague-Dawley rat SCI model assessed as inhibition of morphological changes in spinal cord at 10 to 30 mg/kg, ip administered once daily for 14 days by H and E staining based assay. The class given is functional, organism-based. To be noted: dose 10-30 mg/kg, time 14.0 day. Put shortly:
(§1)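 Rats with SCI from weight-drop contusion received 10, 20 or 30 mg/kg i.p., suspended in 2% CMC, daily for 14 days. Spinal cord tissue sections stained with H&E for histopathology and edema. Three independent experiments, mean ± SEM, one-way ANOVA with Tukey post hoc test.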

Experiment [4] concerns Rattus norvegicus. The experiment is described as follows: Neuroprotective activity in Sprague-Dawley rat SCI model assessed as reduction in NFkappaB expression in spinal cord at 10 to 30 mg/kg, ip administered once daily for 14 days by Western blot analysis. It is filed as functional, organism-based. To be noted: dose 10-30 mg/kg, time 14.0 day. Put shortly:
(§2)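 Weight-drop contusion SCI rats treated with 10, 20 or 30 mg/kg i.p. in 2% CMC daily for 14 days. Spinal cord tissue analysed by western blot for NF-κB, p-IκBα and TLR4, with band quantification. Mean ± SEM of three independent experiments.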
Background: Immunoblotting shows a protein as a band on a membrane.

The subject of experiment [5] is Rattus norvegicus. Kind of experiment: Neuroprotective activity in Sprague-Dawley rat SCI model assessed as reduction in TLR4 expression in spinal cord at 10 to 30 mg/kg, ip administered once daily for 14 days by Western blot analysis. The class given is functional, organism-based. The conditions noted are these: dose 10-30 mg/kg, time 14.0 day. Put shortly: as §2

For experiment [6], the system named is Rattus norvegicus. Kind of experiment: Neuroprotective activity in Sprague-Dawley rat SCI model assessed as increase in SOD level at 10 to 30 mg/kg, ip administered once daily for 14 days. It is filed as functional, organism-based. The conditions noted are these: dose 10-30 mg/kg, time 14.0 day. Put shortly:
(§3)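 Spinal cord of weight-drop contusion SCI rats dosed at 10, 20 or 30 mg/kg i.p. in 2% CMC daily for 14 days. Oxidative stress indices MDA, GSH and SOD measured in spinal cord. Mean ± SEM, three independent experiments, one-way ANOVA with Tukey test against sham and SCI groups.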

Experiment [7] relates to Rattus norvegicus. Kind of experiment: Neuroprotective activity in ip dosed contusion injury induced Sprague-Dawley rat SCI model assessed as restoration of motor functions administered once daily for 14 days. The class given is functional, organism-based. The conditions noted are these: dose 10-30 mg/kg, time 14.0 day. Put shortly: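 Spinal cord contusion made by weight drop, a rod dropped onto the cord. Dosing at 10, 20 and 30 mg/kg i.p., suspended in 2% CMC, once daily for 14 days. Motor function scored on the BBB scale on days 1, 4, 7, 10 and 14. Mean ± SEM from three independent experiments, one-way ANOVA with Tukey post hoc test, compared with sham and SCI groups.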

In experiment [8] the test system is Rattus norvegicus. The experiment is described as follows: Neuroprotective activity in Sprague-Dawley rat SCI model assessed as reduction in IL-6 level at 10 to 30 mg/kg, ip administered once daily for 14 days by ELISA. The class given is functional, organism-based. The conditions noted are these: dose 10-30 mg/kg, time 14.0 day. Put shortly: (§4)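 After weight-drop contusion SCI, rats received 10, 20 or 30 mg/kg i.p. as a 2% CMC suspension once daily for 14 days. TNF-α, IL-1β and IL-6 levels determined by ELISA. Mean ± SEM from three independent experiments, one-way ANOVA followed by Tukey post hoc test.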

The subject of experiment [9] is Rattus norvegicus. Kind of experiment: Neuroprotective activity in contusion injury induced Sprague-Dawley rat SCI model assessed as restoration of tissue histopathology in spinal cord at 10 to 30 mg/kg, ip administered once daily for 14 days by H and E staining based assay. It is filed as functional, organism-based. The conditions noted are these: dose 10-30 mg/kg, time 14.0 day. Put shortly:
as §1

The subject of experiment [10] is Rattus norvegicus. Kind of experiment: Neuroprotective activity in Sprague-Dawley rat SCI model assessed as reduction in MDA level at 10 to 30 mg/kg, ip administered once daily for 14 days. The class given is functional, organism-based. To be noted: dose 10-30 mg/kg, time 14.0 day. Put shortly: as §3
For experiment [11], the system named is Rattus norvegicus. Kind of experiment: Neuroprotective activity in Sprague-Dawley rat SCI model assessed as increase in GSH level at 10 to 30 mg/kg, ip administered once daily for 14 days. The class given is functional, organism-based. The conditions noted are these: dose 10-30 mg/kg, time 14.0 day. Put shortly:
as §3

For experiment [12], the system named is Rattus norvegicus. The experiment is described as follows: Neuroprotective activity in Sprague-Dawley rat SCI model assessed as reduction in TNFalpha level at 10 to 30 mg/kg, ip administered once daily for 14 days by ELISA. The class given is functional, organism-based. The conditions noted are these: dose 10-30 mg/kg, time 14.0 day. Put shortly: as §4
On the technique in general: An ELISA detects its analyte on a solid surface through an enzyme-linked reagent.

For experiment [13], the system named is Rattus norvegicus. The experiment is described as follows: Neuroprotective activity in ip dosed Sprague-Dawley rat SCI model assessed as increase in nissl bodies administered once daily for 14 days by Nissl staining based assay. It is filed as functional, organism-based. To be noted: dose 10-30 mg/kg, time 14.0 day. Put shortly:
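Contusion SCI by weight drop. Treatment at 10, 20 or 30 mg/kg i.p. in 2% CMC once daily for 14 days. Neuronal damage assessed by Nissl staining of the spinal cord, with Nissl bodies quantified. Mean ± SEM from three independent experiments.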

Experiment [14] concerns Rattus norvegicus. The experiment is described as follows: Neuroprotective activity in contusion injury induced Sprague-Dawley rat SCI model assessed as reduction in edema in spinal cord at 10 to 30 mg/kg, ip administered once daily for 14 days by H and E staining based assay. It is filed as functional, organism-based. The conditions noted are these: dose 10-30 mg/kg, time 14.0 day. Put shortly: as §1

The test system of experiment [15] is Rattus norvegicus. Kind of experiment: Neuroprotective activity in Sprague-Dawley rat SCI model assessed as reduction in IL-1beta level at 10 to 30 mg/kg, ip administered once daily for 14 days by ELISA. The class given is functional, organism-based. The conditions noted are these: dose 10-30 mg/kg, time 14.0 day. Put shortly: as §4
The subject of experiment [16] is Rattus norvegicus. Kind of experiment: Neuroprotective activity in Sprague-Dawley rat SCI model assessed as reduction in IkappaBalpha expression in spinal cord at 10 to 30 mg/kg, ip administered once daily for 14 days by Western blot analysis. The class given is functional, organism-based. To be noted: dose 10-30 mg/kg, time 14.0 day. Put shortly:
as §2

Activity calls are given as the source filed them. No cut-off for these calls is given here.

In [1], `Cc1nc(NC(=O)c2ccc(CN3CCN(c4ccccc4)CC3)cc2)nc(Nc2nccc(-c3nccs3)n2)n1` yielded an IC50 of 136 µM.

Consider `Cc1nc(NC(=O)c2ccc(CN3CCN(c4ccc([N+](=O)[O-])cc4)CC3)cc2)nc(Nc2nccc(-c3nccs3)n2)n1`, for which the IC50 in experiment [1] worked out at 6.12 µM. This IC50 lies about 22-fold lower than the previous one.

Turning to `COc1ccc(N2CCN(Cc3ccc(C(=O)Nc4nc(C)nc(Nc5nccc(-c6nccs6)n5)n4)cc3)CC2)cc1`, the concentration for half-maximal inhibition (IC50) in experiment [1] amounted to 87.3 µM.

With `Cc1nc(NC(=O)c2ccc(CN3CCN(c4ccc(Br)cc4)CC3)cc2)nc(Nc2nccc(-c3nccs3)n2)n1`, 3.21 µM corresponded to half-maximal inhibition in experiment [1] (IC50). Compared with the last compound, the IC50 is about 27-fold lower.

Regarding `C[C@@H]1C[C@H]2[C@@H]3CCC4=CC(=O)C=C[C@]4(C)[C@@]3(F)[C@@H](O)C[C@]2(C)[C@@]1(O)C(=O)CO` [DEXAMETHASONE], inhibition in [1] was half-maximal at 0.92 µM (IC50).

Take `Cc1nc(NC(=O)c2ccc(CN3CCN(c4ccc(Cl)cc4)CC3)cc2)nc(Nc2nccc(-c3nccs3)n2)n1`: the outcome in the experiment with Rattus norvegicus [2], in the experiment with Rattus norvegicus [3], with Rattus norvegicus [4], in the experiment with Rattus norvegicus [5], in the experiment on Rattus norvegicus [6] and in the experiment with Rattus norvegicus [8] was Active. Also, the result in the experiment with Rattus norvegicus [9], with Rattus norvegicus [10], with Rattus norvegicus [11], in the experiment with Rattus norvegicus [12], with Rattus norvegicus [14] and with Rattus norvegicus [15] was Active. Besides, the outcome with Rattus norvegicus [16] was Active. For the same compound, the Activity entry in the experiment on Rattus norvegicus [7] and in the experiment on Rattus norvegicus [13] was “Dose-Dependent Effect” in each case. The compound further had an IC50 in [1] of 1.04 µM.

In experiment [1], `Cc1nc(NC(=O)c2ccc(CN3CCN(c4ccc(O)cc4)CC3)cc2)nc(Nc2nccc(-c3nccs3)n2)n1` had an IC50 of 54.2 µM. This counts as double-digit micromolar.

Turning to `Cc1ccc(NC(=O)c2ccc(CN3CCN(C)CC3)cc2)cc1Nc1nccc(-c2cccnc2)n1` [IMATINIB], half-maximal inhibition in [1] (IC50) was put at 1.34 µM. This IC50 is about 40-fold lower than that of the compound before.

On to `Cc1ccc(N2CCN(Cc3ccc(C(=O)Nc4nc(C)nc(Nc5nccc(-c6nccs6)n5)n4)cc3)CC2)cc1`, for which the IC50 in [1] stood at 9.9 µM.
